Bioassay records deposited in PubChem BioAssay by Johns Hopkins Ion Channel Center.
Rows were chosen to be rich in hits. Some 3.5% of all compounds tested hit in one or more screens of this group.
RGS4 block = RGS4 inhibitors, primary screen, cell-based, HEK293 M3R inducible RGS4, calcium flux; 310,000 compounds, 0.45% hits; AID 463165, 2010; Fluo-4 calcium flux; hits give high values; triggered by carbachol at its EC20; Regulator of G-protein signaling 4 (Homo sapiens), P49798; B-score at 10 µM;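 active = B-score, a plate-corrected calcium signal, over three deviations above library mean, with baseline fluorescence within five deviations of library mean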;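 also: RGS4 expression induced by doxycycline in cells with stable M3 receptor; B-score is computed from the integrated fluorescence ratio over baseline after carbachol; higher B-score means a larger calcium signal and so more RGS4 inhibition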
Target sequence (P49798 whole entry, looked up): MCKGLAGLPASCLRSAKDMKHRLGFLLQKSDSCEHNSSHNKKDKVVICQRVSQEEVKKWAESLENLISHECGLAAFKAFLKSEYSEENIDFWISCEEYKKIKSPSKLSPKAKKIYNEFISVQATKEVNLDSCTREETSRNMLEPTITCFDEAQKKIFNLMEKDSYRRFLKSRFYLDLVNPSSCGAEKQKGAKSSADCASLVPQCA
MrgX1 antagonist = antagonists of human MrgX1 receptor, primary screen, HEK293 cells, Fluo-4 calcium flux; Mas-related G-protein coupled receptor member X1 (Homo sapiens), Q96LB2; BAM8-22 antagonism; hits give low values; B-score at 10 µM; 310,000 compounds, 1.3% hits; AID 588676, 2011;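 active = calcium-response B-score plate-corrected more than 3 library SD below zero, starting fluorescence within 5 deviations, no agonist response on first addition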;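 also: peak minus trough fluorescence over baseline after final BAM8-22 challenge near maximal dose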
Target sequence (Q96LB2 whole entry, looked up): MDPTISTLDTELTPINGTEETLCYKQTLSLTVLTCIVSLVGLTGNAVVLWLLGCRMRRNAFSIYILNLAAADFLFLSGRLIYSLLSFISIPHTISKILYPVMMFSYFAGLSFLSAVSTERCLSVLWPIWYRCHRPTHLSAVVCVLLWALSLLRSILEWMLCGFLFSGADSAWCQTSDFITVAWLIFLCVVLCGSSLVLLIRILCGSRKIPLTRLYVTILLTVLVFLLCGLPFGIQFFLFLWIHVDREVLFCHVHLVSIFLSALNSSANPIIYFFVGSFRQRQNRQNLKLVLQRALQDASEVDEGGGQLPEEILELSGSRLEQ
MrgX1 PAM = positive allosteric modulators of MrgX1, primary screen, HEK293 cells, Fluo-4 calcium flux; FDSS; hits give high values; B-score at 10 µM; 310,000 compounds, 0.63% hits; AID 588675, 2011;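 active = plate-corrected calcium response at least 3 library SD above typical, normal starting fluorescence, not activating the receptor alone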;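 also: compound read alongside a low EC10 to EC30 dose of BAM8-22 agonist; peak minus trough fluorescence over baseline measured at the second addition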
MrgX1 agonist = agonists of human MrgX1 receptor, primary screen, HEK293 cells, Fluo-4 calcium flux. Mas-related G-protein coupled receptor member X1 (Homo sapiens), Q96LB2. Fluo-4 calcium fluorescence, agonist mode; hits give high values. B-score at 10 µM. 310,000 compounds, 0.44% hits. AID 588627, 2011;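 active = calcium response B-score plate-corrected fluorescence ratio at least 3 library SD, with starting fluorescence B-score inside 5 SD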
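Assay system: MrgX1-expressing HEK293 cells / Amount: fifteen thousand cells per well / Doses: test compound in the initial addition of three / Timing: cells plated overnight, dye loaded 0.5 h 37 °C, 0.5 h room temperature / Technique: kinetic calcium dye fluorescence, Fluo-4 NW / Control set: positive and negative controls per plate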
RGS4 act = RGS4 potentiators or activators, primary screen, cell-based, HEK293 M3R inducible RGS4, calcium flux; carbachol calcium flux Fluo4; hits give low values; AID 463111, 2010; 310,000 compounds, 0.92% hits; B-score at 10 µM;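 active = B-score of the integrated calcium signal more than 4 SD below the library mean, with starting fluorescence not abnormally high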;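 also: negative B-score means reduced calcium response which marks RGS4 activation or potentiation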
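Material: M3R-expressing HEK293 line, RGS4 induced by doxycycline | Schedule: Overnight RGS4 induction, 30 min dye load 37 °C, 20 min compound RT | Measured by: Fluo4 fluorescence kinetic imaging of calcium | Read-out: Integrated calcium ratio converted to B score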
Of the large screens only hits and unclear results are named; the others gave an inactive call; ! = a repeat was not active.

CCCOC(=O)c1c(NC(=O)/C=C/c2cnn(C)c2C)sc(C(=O)OCC)c1C	MrgX1 antagonist -4.57
CCCCN(C(=O)C(C)Oc1ccc(Br)cc1)c1c(N)n(Cc2ccccc2)c(=O)[nH]c1=O (centres undefined)	none
CCCc1cc(C(=O)N2CCN(C(c3ccccc3)c3ccccc3)CC2)no1	RGS4 act -7.43
C=CCn1c(SCCCC)nc(O)cc1=O	MrgX1 PAM 10.4!
COc1ccc(S(=O)(=O)N2CC(=O)Nc3ccccc32)cc1	none
Cn1c(=O)c2c(nc(SCC(=O)c3ccccc3F)n2C)n(C)c1=O	MrgX1 antagonist -7
COc1ccc(/C(C)=N/NC(=O)c2ccccc2OCc2ccccc2)c(OC)c1	none
CCN(CC)CCOC(=O)C1(c2ccc(OC)c(OC)c2)CCCC1	none
CC1(C)CC(=O)C2=C(C1)OC(N)=C(C#N)C2C#Cc1ccccc1 (centres undefined)	MrgX1 agonist 53
CSc1ncccc1C(=O)Nc1ccc(S(=O)(=O)NC2=NCCCCC2)cc1	MrgX1 antagonist -4.6
CC(=O)Nc1ccc(/C=C2\Sc3ccccc3C2=O)cc1	none
Cc1c(C(=O)N2CCCCC2)sc(NC(=O)C23CC4CC(CC(C4)C2)C3)c1C#N	none
O=C(c1cccc(C(=O)N(c2ccccn2)C2CCCCC2)c1)N(c1ccccn1)C1CCCCC1	MrgX1 antagonist -6.78
COc1ccc(CCNCC(O)COc2cccc(C(C)=O)c2)cc1OC (centres undefined)	none
COc1ccccc1OCCCN1C(=O)C(=O)c2cccc(C)c21	MrgX1 agonist 28
O=C1Cc2cc(S(=O)(=O)N3CCN(c4cccc(Cl)c4)CC3)ccc2N1	none
CCN1c2ccccc2NC2C1C(C(C)=O)C(=O)N2c1ccc(Cl)cc1 (centres undefined)	MrgX1 antagonist -5.1
Cc1c(C(=O)Nc2cccnc2Cl)oc2ccccc12	none
N#Cc1cc2ccccc2nc1SCc1ccccn1	none
NC(=O)Cn1nc([N+](=O)[O-])nc1Oc1ccccc1C(=O)N1CCOCC1	MrgX1 antagonist -4.6
CSc1nc(SCC(=O)NCc2ccco2)c2c3c(sc2n1)CN(C)CC3	none
O=C(NC1=NCCS1)c1cc(-c2cccc(Br)c2)nc2ccccc12	none
Cc1ccc(-c2nn(-c3ccccc3)cc2C=C2C(=O)CC(C)(C)CC2=O)cc1	RGS4 block 10.7
FC(F)(F)c1cc(CCN2C(=S)NC[C@@H]2CC2CCCCC2)cc(C(F)(F)F)c1	RGS4 act -9.8
Cc1ccc(C(=O)CC(=O)c2ccccc2)cc1	none
COc1ccccc1C1NC=C([N+](=O)[O-])C=C1[N+](=O)[O-] (centres undefined)	MrgX1 agonist 28.7
CCN(CCCC(=O)c1ccc(F)cc1)CCc1ccccc1	RGS4 act -7.1
O=C(O)CC1(CC(=O)Nc2ccc(Oc3cccc(C(F)(F)F)c3)nc2)CCCC1	none
CC(C)NCC(O)c1ccc(O)c(O)c1 (centres undefined)	MrgX1 agonist 32.9
COc1ccc(NC(=O)CN(c2ccc(OC)c(Cl)c2)S(=O)(=O)c2ccccc2)cc1	none
CCC[C@H]1COCCS(=O)(=O)N1Cc1ccccc1F	none
ON=C1c2cc(OCCN3CCCCC3)ccc2-c2ccc(OCCN3CCCCC3)cc21	none
Cc1cccc(-n2c(N)c(-c3nc4ccccc4n3C)c3nc4ccccc4nc32)c1	RGS4 act -7.46
CC(O)[C@H]1CNC(=O)C(=O)N1CCCCC1CCCCC1 (some centres undefined)	none
CCN(CC)C(=O)c1sc2nc(-c3cccs3)cc(-c3cccs3)c2c1N	MrgX1 antagonist -7.17
Cc1cc(C)nc(/N=C(\N)Nc2ccc(F)c([N+](=O)[O-])c2)n1	MrgX1 agonist 37.8
CC(NC(=O)C(C)N1c2cccc3cccc(c23)S1(=O)=O)c1ccccc1 (centres undefined)	none
O=C(/C=C/c1ccccc1)CC(O)(c1ccccc1)C(F)(F)C(F)F (centres undefined)	RGS4 act -8.9
Clc1cccc(Cl)c1/C=C/c1nc2ccccc2[nH]1	MrgX1 PAM 7.7
CC(C)C1OC2c3cccc4cccc(c34)C2N1c1ccccc1 (centres undefined)	MrgX1 agonist 38.9
CCOc1c(Cl)cc(/C=N/NC(N)=S)cc1OC	none
CCN(CC)CCOC(=O)C1(c2ccc([N+](=O)[O-])cc2)CCCC1	none (no result: RGS4 block, RGS4 act)
O=C(NN1C(=O)/C(=C/c2ccc(O)cc2)SC1=S)c1ccccc1O	MrgX1 antagonist -7.8
COC(=O)C1=NN(C(=O)c2ccc(C)cc2)C(O)(c2ccc(Cl)cc2)C1 (centres undefined)	MrgX1 agonist 66.6
COc1ccc(-n2ncc3c(N4CCN(Cc5ccccc5)CC4)ncnc32)cc1	RGS4 act -7.36
CN(C)c1ccc(/C=N/n2c(-c3cccnc3)n[nH]c2=S)cc1	none
CC(NC(=O)/C=C/c1ccco1)c1nc2ccccc2n1Cc1c(Cl)cccc1Cl (centres undefined)	none
COc1ccc(-c2noc(CCC(=O)N3CCN(c4cc(C)ccc4C)CC3)n2)cc1	RGS4 act -7
COc1ccc2nc(NC(=O)C3=NN(c4ccccc4)C(=O)CC3)sc2c1	MrgX1 antagonist -5.6
COc1ccc(/C=N/NC(=O)c2nnn(-c3nonc3N)c2-c2cccs2)cc1OC	none
O=C(O)c1c2c(nc3ccccc13)/C(=C/c1cccc([N+](=O)[O-])c1)CCC2	MrgX1 PAM 18
CCCC1=NN2C(=N)/C(=C\c3ccc(OCCOc4ccc(NC(C)=O)cc4)c(OC)c3)C(=O)N=C2S1	MrgX1 PAM 15
Cc1[nH]c2ccccc2c1C(=O)C(=O)N1CC=C(c2ccccc2)CC1	none
CN1CCc2c(sc3c2C(=O)NC(c2cccc(OC(=O)c4cccs4)c2)N3)C1 (centres undefined)	none
CCOC(=O)N1CCc2c(sc3c2C(=O)NC(c2ccccc2)N3)C1 (centres undefined)	none
COc1ccc(CCN(C)C(=O)c2oc3ccccc3c2C)cc1OC	none
